From ChEMBL document CHEMBL1177638, “Synthesis of pyrrolo[3,2-h]quinolinones with good photochemotherapeutic activity and no DNA damage” (Bioorg Med Chem, 2010)
Calls of active or inactive are those of the source. The calls are words filed in the database; no cut-off is given here.

Tests used:
Jurkat [1] = assay: Induction of apoptosis in human Jurkat cells assessed as phosphatidylserine esposure after 2 hrs using annexin-V FITC and PI staining by flow cytometry; type: functional, cell-based
How it was run: (§1)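 Jurkat cells (100,000) were irradiated (2.5 J/cm²) with compound present and centrifuged 30 min, 1 h or 2 h later. They were stained with Annexin V-FITC/PI for 15 min in the dark, and FITC (FL1) and PI (FL3) were read by flow cytometry, with at least 10,000 events. Cells were classed as intact, early apoptotic, late apoptotic/necrotic or necrotic. Values are the mean of three experiments.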

Jurkat [2] = assay: Phototoxicity against human Jurkat cells irradiated with 3.75 J/cm'2 after 72 hrs by MTT assay; type: functional, cell-based; conditions: light or radiation study
How it was run: (§2)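 Cells were seeded at 8 × 10³ and preincubated 18 h at 37 °C, 5% CO₂. Jurkat and K-562 grew in RPMI-1640, MCF-7 and NCTC-2544 in DMEM, and LoVo in Ham's F12, all with 10% FBS plus penicillin and streptomycin. Compounds in DMSO were diluted in HBSS, pH 7.2 (range 20–0.31; DMSO ≤1%) and applied 30 min at 37 °C. Wells were then UV-A irradiated (365 nm; 2.5 or 3.75 J/cm²), medium was replaced, and MTT was read after 72 h.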

Jurkat [3] = assay: Cell cycle arrest in human Jurkat cells assessed as accumulation in S phase at 1 uM irradiated with 20 J/cm'2 after 24 hrs by flow cytometry; type: functional
How it was run: (§3)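 Exponentially growing Jurkat cells (5 × 10⁵) were irradiated with compound present. Drug was removed, and cells were kept 24 h in RPMI-1640, fixed in ice-cold 70% ethanol, and treated overnight with RNAse (10 KU/mL) in PBS. Cells were stained with propidium iodide and run on a flow cytometer, with DNA content reported as the fraction of cells in each cycle phase.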

Jurkat [4] = assay: Induction of apoptosis in human Jurkat cells assessed as induction of loss of membrane potential at 1 uM after 4 hrs post irradiation with 20 J/cm'2 using JC1 staining by FACS; type: functional
How it was run: (§4)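 Irradiated Jurkat cells treated with compound were collected 2 and 4 h after irradiation and resuspended in HBSS containing JC-1. Green (FL1) and orange (FL2) fluorescence were read by flow cytometry, with at least 10,000 events per sample. Values are mean ± SD of at least three independent experiments.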

Nucleic Acid [5] = assay: Binding affinity to salmon testes DNA assessed as intercalation by linear dichroism experiment; type: nucleic-acid assay; conditions: Salmonidae
How it was run: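 Salmon testes DNA was mixed with compound at [Drug]/[DNA] ratios of 0, 0.02 and 0.04 in 10 mM phosphate buffer, pH 7.2. Samples were oriented in a rotating cylindrical flow cuvette (0.14 cm path, 800 rpm), and linear dichroism spectra were recorded over roughly 250–450 nm.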

LoVo [6] = assay: Phototoxicity against human LoVo cells irradiated with 3.75 J/cm'2 after 72 hrs by MTT assay; type: functional, cell-based; conditions: light or radiation study; how it was run: as §2
Jurkat [7] = assay: Phototoxicity against human Jurkat cells irradiated with 2.5 J/cm'2 after 72 hrs by MTT assay; type: functional, cell-based; conditions: light or radiation study; how it was run: as §2
[8] = Phototoxicity against human sNCTC-2544 cells irradiated with 3.75 J/cm'2 after 72 hrs by MTT assay; type: functional, cell-based; conditions: NCTC-2544, light or radiation study; how it was run: as §2
Jurkat [9] = assay: Induction of apoptosis in human Jurkat cells assessed as induction of loss of membrane potential at 1 uM after 4 hrs post-irradiation with 20 J/cm'2 by flow cytometry; type: functional; how it was run: as §4
Jurkat [10] = assay: Induction of apoptosis in human Jurkat cells assessed as lysosomal dysfunction at 1 uM after 2 hrs post-irradiation with 2.5 J/cm'2 using acridine orange dye by flow cytometry; type: functional
How it was run: (§5)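 Jurkat cells were irradiated (2.5 J/cm²) with compound present and collected at 2 and 4 h. They were resuspended in RPMI-1640 containing acridine orange, and the percentage of red-fluorescent cells (intact lysosomes) was scored by flow cytometry. Values are mean ± SD of at least three independent experiments.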

Jurkat [11] = assay: Induction of apoptosis in human Jurkat cells assessed as increase in mitochondrial ROS production at 2.5 uM after 6 hrs post-irradiation with 2.5 J/cm'2 by FACS analysis; type: functional
How it was run: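 Jurkat cells were collected 6 h after UV-A irradiation (2.5 J/cm²) with the compound and resuspended in HBSS with hydroethidine 2.5 µM or DCFDA 5 µM. They were incubated at 37 °C for 15 or 30 min. Flow cytometry used 488 nm excitation, with emission at 620 nm (HE) or 530 nm (DCF), acquiring ≥10,000 events. Values are means ± SD of three independent experiments.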

Jurkat [12] = assay: Induction of apoptosis in human Jurkat cells assessed as lysosomal dysfunction at 1 uM after 4 hrs post-irradiation with 2.5 J/cm'2 using acridine orange dye by flow cytometry; type: functional; how it was run: as §5
Jurkat [13] = assay: Cell cycle arrest in human Jurkat cells assessed as accumulation in G1 phase at 1 uM irradiated with 25 J/cm'2 after 24 hrs by flow cytometry
K562 [14] = assay: Phototoxicity against human K562 cells irradiated with 2.5 J/cm'2 after 72 hrs by MTT assay; type: functional, cell-based; conditions: K562, light or radiation study; how it was run: as §2
MCF7 [15] = assay: Phototoxicity against human MCF7 cells irradiated with 2.5 J/cm'2 after 72 hrs by MTT assay; type: functional, cell-based; conditions: MCF7, light or radiation study; how it was run: as §2
[16] = Phototoxicity against human sNCTC-2544 cells irradiated with 2.5 J/cm'2 after 72 hrs by MTT assay; type: functional, cell-based; conditions: NCTC-2544, light or radiation study; how it was run: as §2
Jurkat [17] = assay: Induction of apoptosis in human Jurkat cells assessed as increase in mitochondrial ROS production at 1 uM after 6 hrs post-irradiation with 2.5 J/cm'2 by FACS analysis; type: functional
How it was run: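 Jurkat cells were irradiated (2.5 J/cm²) with compound present and collected 6 h later. They were resuspended in HBSS with hydroethidine and DCFDA (2.5 and 5, respectively) and held at 37 °C for 15 or 30 min. Flow cytometry used 488 nm excitation, reading 620 nm for HE and 530 nm for DCF, with at least 10,000 events. Values are mean ± SD, three independent experiments.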

K562 [18] = assay: Phototoxicity against human K562 cells irradiated with 3.75 J/cm'2 after 72 hrs by MTT assay; type: functional, cell-based; conditions: K562, light or radiation study; how it was run: as §2
LoVo [19] = assay: Phototoxicity against human LoVo cells irradiated with 2.5 J/cm'2 after 72 hrs by MTT assay; type: functional, cell-based; conditions: light or radiation study; how it was run: as §2
Jurkat [20] = assay: Induction of apoptosis in human Jurkat cells assessed as induction of loss of membrane potential at 1 uM after 2 hrs post-irradiation with 20 J/cm'2 by flow cytometry; type: functional; how it was run: as §4
Jurkat [21] = assay: Cell cycle arrest in human Jurkat cells assessed as accumulation in G2/M phase at 1 uM irradiated with 25 J/cm'2 after 24 hrs by flow cytometry
Jurkat [22] = assay: Induction of lipid peroxidation in human Jurkat cells irradiated with 2.5 J/cm'2 assessed as increase in malondialdehyde production after 24 hrs by TBARS assay relative to untreated control; type: functional, cell-based
How it was run: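 Jurkat cells (500,000) were irradiated (2.5 J/cm²) with compound present and incubated 24 h. Supernatant was kept with BHT, and cells were lysed in 1% SDS, with protein measured by the Peterson method. Malondialdehyde was measured by thiobarbituric acid reaction (fluorescence, 553 nm) against a 1,1,3,3-tetraethoxypropane standard curve. Results are given as nmol TBARS normalized to protein.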

MCF7 [23] = assay: Phototoxicity against human MCF7 cells irradiated with 3.75 J/cm'2 after 72 hrs by MTT assay; type: functional, cell-based; conditions: MCF7, light or radiation study; how it was run: as §2
Jurkat [24] = assay: Induction of apoptosis in human Jurkat cells assessed as induction of loss of membrane potential at 1 uM after 2 hrs post-irradiation with 20 J/cm'2 using JC1 staining by FACS; type: functional; how it was run: as §4
Jurkat [25] = assay: Cell cycle arrest in human Jurkat cells assessed as accumulation in subG1 phase at 1 uM irradiated with 20 J/cm'2 after 24 hrs by flow cytometry; type: functional; how it was run: as §3
Jurkat [26] = assay: Induction of apoptosis in human Jurkat cells assessed as phosphatidylserine esposure after 30 mins using annexin-V FITC and PI staining by flow cytometry; type: functional, cell-based; how it was run: as §1
Jurkat [27] = assay: Induction of apoptosis in human Jurkat cells assessed as induction of loss of membrane potential at 2.5 uM after 4 hrs post-irradiation with 20 J/cm'2 by flow cytometry; type: functional
How it was run: (§6)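 JC-1 probe at 1 µg/mL in HBSS was added to Jurkat cells spun down 2 or 4 h after UV-A irradiation with the compound. Green (FL1) and orange (FL2) fluorescence were read by flow cytometry, ≥10,000 events per sample. Values are means ± SD of at least three independent experiments.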

[28] = Photodamaging activity to ribonuclease irradiated with 2.5 J/cm'2 UV light assessed as increase in carbonyl content; type: physicochemical
How it was run: (§7)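 BSA or RNase A at 2 mg/mL in phosphate buffer was irradiated with the compound in a quartz cuvette for various times. Carbonyl content was measured spectrophotometrically after 2,4-dinitrophenylhydrazine derivatization.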

Jurkat [29] = assay: Induction of apoptosis in human Jurkat cells assessed as induction of loss of membrane potential at 2.5 uM after 2 hrs post-irradiation with 20 J/cm'2 using JC1 staining by FACS; type: functional; how it was run: as §6
Jurkat [30] = assay: Induction of apoptosis in human Jurkat cells assessed as lysosomal dysfunction at 2.5 uM after 2 hrs post-irradiation with 2.5 J/cm'2 using acridine orange dye by flow cytometry; type: functional
How it was run: (§8)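 Jurkat cells were irradiated (2.5 J/cm² UV-A) with the compound and collected 2 or 4 h later. They were resuspended in RPMI-1640 containing acridine orange 1 µM. Intact-lysosome cells were scored by red fluorescence on flow cytometry. Values are means ± SD of at least three independent experiments.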

Jurkat [31] = assay: Induction of apoptosis in human Jurkat cells assessed as induction of loss of membrane potential at 2.5 uM after 4 hrs post irradiation with 20 J/cm'2 using JC1 staining by FACS; type: functional; how it was run: as §6
Jurkat [32] = assay: Induction of apoptosis in human Jurkat cells assessed as lysosomal dysfunction at 2.5 uM after 4 hrs post-irradiation with 2.5 J/cm'2 using acridine orange dye by flow cytometry; type: functional; how it was run: as §8
Jurkat [33] = assay: Induction of apoptosis in human Jurkat cells assessed as induction of loss of membrane potential at 2.5 uM after 2 hrs post-irradiation with 20 J/cm'2 by flow cytometry; type: functional; how it was run: as §6
[34] = Photodamaging activity to bovine serum albumin irradiated with 2.5 J/cm'2 UV light assessed as increase in carbonyl content; type: physicochemical; conditions: cattle; how it was run: as §7
Nucleic Acid [35] = assay: Binding affinity to UV irradiated pBR322 assessed as strand break by electrophoresis; type: nucleic-acid assay; conditions: Escherichia coli
How it was run: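 Plasmid irradiated with the compound. Aliquots were then incubated at 37 °C with Fpg or Endo III. Bands were quantified densitometrically and supercoiled (Form I) and open circular (Form II) fractions were calculated.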

Row | SMILES | IC50 (Jurkat [2]) [nM] | Activity (Jurkat [3]) [%] | Activity (Jurkat [4]) [%] | Activity (Nucleic Acid [5]) | IC50 (LoVo [6]) [nM] | IC50 (Jurkat [7]) [nM] | IC50 [8] [nM] | Activity (Jurkat [10]) [%] | Activity (Jurkat [12]) [%] | Activity (Jurkat [13]) [%] | IC50 (K562 [14]) [nM] | IC50 (MCF7 [15]) [nM] | IC50 [16] [nM] | Activity (Jurkat [17]) | IC50 (K562 [18]) [nM] | IC50 (LoVo [19]) [nM] | Activity (Jurkat [21]) [%] | Activity (Jurkat [22]) | IC50 (MCF7 [23]) [nM] | Activity (Jurkat [25]) [%] | also measured
1 | CCOC(=O)c1cc2c(n1Cc1ccc(OC)cc1)-c1[nH]c(=O)c(S(=O)(=O)c3ccccc3)cc1CC2 | 700 | 6.1 | 25.86 | inactive | 1000 | 800 | 1600 | 58.5 | 63.16 | 12.6 | 1000 | 1600 | 1900 | 79.08% | 900 | 1100 | 6.6 | Dose-dependent effect | 1300 | 74.7 | Activity (Jurkat [1]): Active; Activity (Jurkat [9]): 47.07%; Activity (Jurkat [11]): Active; Activity (Jurkat [20]): 44.43%; Activity (Jurkat [24]): 55.57%
2 | CCOC(=O)c1cc2c(n1Cc1ccccc1)-c1[nH]c(=O)c(S(=O)(=O)c3ccccc3)cc1CC2 | 600 | 8.2 | 32.82 | inactive | 800 | 800 | 1000 | 29.76 | 55.82 | 16.1 | 900 | 900 | 1100 | 24.4% | 600 | 900 | 7.2 | Dose-dependent effect | 800 | 68.5 | Activity (Jurkat [1]): Active; Activity (Jurkat [9]): 67.18%; Activity (Jurkat [11]): Active; Activity (Jurkat [20]): 24.26%; Activity (Jurkat [24]): 75.74%
3 | CCOC(=O)c1cc2c(n1C)-c1[nH]c(=O)c(S(=O)(=O)c3ccccc3)cc1CC2 | 500 | 6.6 | 94.8 | inactive | 1000 | 700 | 1100 | 29.72 | 36.97 | 16.1 | 1000 | 1200 | 1200 | 0.7% | 900 | 1100 | 14 | Dose-dependent effect | 1000 | 63.3 | Activity (Jurkat [26]): Active; Activity (Jurkat [9]): 5.14%; Activity (Jurkat [20]): 1.3%; Activity (Jurkat [24]): 98.68%
4 | O=c1ccc2ccc3occc3c2o1 [ANGELICIN] |  | 46.7 |  | Active | 1500 | 1000 | 900 | 9.82 | 6.63 | 12.3 | 1200 | 4400 | 4200 | Active | 1000 | 3600 | 10.2 | Dose-dependent effect | 1500 | 30.8 | Activity (Jurkat [27]): 41.2%; Activity [28]: Active; Activity (Jurkat [29]): 98.92%; Activity (Jurkat [30]): 15.03%; Activity (Jurkat [11]): 15.82%; Activity (Jurkat [31]): 58.8%; Activity (Jurkat [32]): 50.85%; Activity (Jurkat [33]): 1.08%; Activity [34]: Active; Activity (Nucleic Acid [35]): Active
